Laboratory results: ChEMBL document CHEMBL4033605 (J Nat Prod, 2017)
Active and inactive are the calls of the source. The rule behind the calls is not given here. Where a SMILES comes first, the peptide text is derived from it.

Tests used:
[1] = target: Dipeptidyl peptidase 4 (Homo sapiens) (UniProt P27487); assay: Inhibition of human recombinant DPP4 at 10 uM using H-Gly-Pro AMC substrate incubated for 30 mins by spectrophotometry
Procedure, shortened: (§1)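 Human recombinant DPP4 was assayed in 20 mM Tris-HCl pH 8.0 with 100 mM NaCl and 1 mM EDTA. Compound in DMSO was tested at 10 µM final, with three-fold serial dilutions down to 1.5 nM. H-Gly-Pro-AMC substrate was added as a 200 µM solution. After 30 min at 37 °C, fluorescence was read at excitation 355 and emission 455 nm. Background wells had no enzyme. All conditions were run in triplicate.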

[2] = test system: MCF7; assay: Cytotoxic activity against human MCF7 cells assessed as zone diffusion inhibition by measuring distance to perimeter (diffusion distance units) at 36 umol by disk diffusion soft agar colony inhibition assay (reference value: 0 unit); format: functional
[3] = test system: PANC-1; assay: Cytotoxic activity against human PANC1 cells assessed as zone diffusion inhibition by measuring distance to perimeter (diffusion distance units) at 36 umol by disk diffusion soft agar colony inhibition assay (reference value: 0 unit); format: functional
[4] = test system: MCF7; assay: Cytotoxic activity against human MCF7 cells assessed as zone diffusion inhibition by measuring distance to perimeter (diffusion distance units) at 9 umol by disk diffusion soft agar colony inhibition assay (reference value: 0 unit); format: functional
[5] = target: Dipeptidyl peptidase 4 (Homo sapiens) (UniProt P27487); assay: Inhibition of human recombinant DPP4 at <3.33 uM using H-Gly-Pro AMC substrate incubated for 30 mins by spectrophotometry; procedure, shortened: as §1
[6] = test system: HCT-116; assay: Cytotoxic activity against human HCT116 cells incubated for 48 hrs by MTT assay; format: functional, cell-based; conditions: HCT-116, 48 h
[7] = test system: CCRF-CEM; assay: Cytotoxic activity against human CEM cells assessed as zone diffusion inhibition by measuring distance to perimeter (diffusion distance units) at 9 umol by disk diffusion soft agar colony inhibition assay (reference value: 0 unit); format: functional
[8] = test system: CFU-GM; assay: Cytotoxic activity against human CFU-GM cells assessed as zone diffusion inhibition by measuring distance to perimeter (diffusion distance units) at 9 umol by disk diffusion soft agar colony inhibition assay (reference value: 0 unit); format: functional
[9] = Cytotoxic activity against human U251N cells assessed as zone diffusion inhibition by measuring distance to perimeter (diffusion distance units) at 9 umol by disk diffusion soft agar colony inhibition assay (reference value: 0 unit); format: functional
[10] = Cytotoxic activity against human H116 cells assessed as zone diffusion inhibition by measuring distance to perimeter (diffusion distance units) at 36 umol by disk diffusion soft agar colony inhibition assay (reference value: 0 unit); format: functional
[11] = test system: LNCaP; assay: Cytotoxic activity against human LNCAP cells assessed as zone diffusion inhibition by measuring distance to perimeter (diffusion distance units) at 36 umol by disk diffusion soft agar colony inhibition assay (reference value: 0 unit); format: functional
[12] = Cytotoxic activity against human H116 cells assessed as zone diffusion inhibition by measuring distance to perimeter (diffusion distance units) at 9 umol by disk diffusion soft agar colony inhibition assay (reference value: 0 unit); format: functional
[13] = Cytotoxic activity against human H125 cells assessed as zone diffusion inhibition by measuring distance to perimeter (diffusion distance units) at 9 umol by disk diffusion soft agar colony inhibition assay (reference value: 0 unit); format: functional
[14] = Cytotoxic activity against human H125 cells assessed as zone diffusion inhibition by measuring distance to perimeter (diffusion distance units) at 36 umol by disk diffusion soft agar colony inhibition assay (reference value: 0 unit); format: functional
[15] = test system: LNCaP; assay: Cytotoxic activity against human LNCAP cells assessed as zone diffusion inhibition by measuring distance to perimeter (diffusion distance units) at 9 umol by disk diffusion soft agar colony inhibition assay (reference value: 0 unit); format: functional
[16] = test system: OVCAR-5; assay: Cytotoxic activity against human OVCAR5 cells assessed as zone diffusion inhibition by measuring distance to perimeter (diffusion distance units) at 36 umol by disk diffusion soft agar colony inhibition assay (reference value: 0 unit); format: functional
[17] = test system: CCRF-CEM; assay: Cytotoxic activity against human CEM cells assessed as zone diffusion inhibition by measuring distance to perimeter (diffusion distance units) at 36 umol by disk diffusion soft agar colony inhibition assay (reference value: 0 unit); format: functional
[18] = test system: CFU-GM; assay: Cytotoxic activity against human CFU-GM cells assessed as zone diffusion inhibition by measuring distance to perimeter (diffusion distance units) at 36 umol by disk diffusion soft agar colony inhibition assay (reference value: 0 unit); format: functional
[19] = Cytotoxic activity against human U251N cells assessed as zone diffusion inhibition by measuring distance to perimeter (diffusion distance units) at 36 umol by disk diffusion soft agar colony inhibition assay (reference value: 0 unit); format: functional
[20] = test system: NCI-H460; assay: Cytotoxic activity against human H460 cells incubated for 48 hrs by MTT assay; format: functional, cell-based; conditions: NCI-H460, 48 h

Chain of Dipeptidyl peptidase 4 (Homo sapiens) (P27487 whole entry, looked up): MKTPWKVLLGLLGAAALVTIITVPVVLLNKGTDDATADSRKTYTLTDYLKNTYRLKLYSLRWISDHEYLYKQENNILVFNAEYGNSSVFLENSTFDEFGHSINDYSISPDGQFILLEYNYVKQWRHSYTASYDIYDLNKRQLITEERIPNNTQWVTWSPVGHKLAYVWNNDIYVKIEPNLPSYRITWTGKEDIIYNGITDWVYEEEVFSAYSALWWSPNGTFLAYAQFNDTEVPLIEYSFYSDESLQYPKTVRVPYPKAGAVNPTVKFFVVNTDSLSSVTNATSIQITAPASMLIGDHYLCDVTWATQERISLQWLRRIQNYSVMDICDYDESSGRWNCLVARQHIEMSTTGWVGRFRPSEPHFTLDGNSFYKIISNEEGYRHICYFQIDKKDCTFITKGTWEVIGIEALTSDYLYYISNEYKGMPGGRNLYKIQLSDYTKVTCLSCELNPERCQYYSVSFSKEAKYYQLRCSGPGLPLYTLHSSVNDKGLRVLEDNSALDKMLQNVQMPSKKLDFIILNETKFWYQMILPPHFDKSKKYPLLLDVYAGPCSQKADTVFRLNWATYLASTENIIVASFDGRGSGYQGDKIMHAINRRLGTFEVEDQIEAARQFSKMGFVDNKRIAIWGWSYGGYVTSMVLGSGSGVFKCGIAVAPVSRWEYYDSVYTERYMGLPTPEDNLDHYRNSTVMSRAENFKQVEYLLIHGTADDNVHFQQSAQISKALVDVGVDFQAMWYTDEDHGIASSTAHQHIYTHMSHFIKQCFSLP

Row | inhibition [1] | inhibition [5] | Compound | inhibition zone (IZ) [2] | inhibition zone (IZ) [3] | inhibition zone (IZ) [4] | IC50 [6] | inhibition zone (IZ) [7] | inhibition zone (IZ) [8] | inhibition zone (IZ) [9] | inhibition zone (IZ) [10] | inhibition zone (IZ) [11] | inhibition zone (IZ) [12] | inhibition zone (IZ) [13] | inhibition zone (IZ) [14] | inhibition zone (IZ) [15] | inhibition zone (IZ) [16] | inhibition zone (IZ) [17] | inhibition zone (IZ) [18] | inhibition zone (IZ) [19] | IC50 [20]
1 | 15.7% | inactive | CC[C@H](C)[C@@H]1NC(=O)[C@@H]2CCCN2C(=O)[C@H](Cc2ccccc2)NC(=O)[C@H](C(C)C)NC(=O)[C@H](CC(C)C)NC(=O)[C@@H]2CCCN2C(=O)[C@@H]2CCCN2C(=O)[C@H](Cc2ccccc2)NC1=O (cyclo(LVFPIFPP)) | 500 U | 200 U | 300 U | < 10000 nM | 350 U | 400 U | 300 U | 600 U | 500 U | 200 U | 300 U | 550 U | 300 U | 200 U | 600 U | 700 U | 500 U | –
2 | – | – | COc1cccc2c1C(=O)c1c(O)c3c(c(O)c1C2=O)C[C@@](O)(C(=O)CO)C[C@@H]3O[C@H]1C[C@H](N)[C@H](O)[C@H](C)O1 [DOXORUBICIN] | – | – | – | – | – | – | – | – | – | – | – | – | – | – | – | – | – | 200 nM
